Measurements from different studies.
Lines come from different studies, so protocols differ.
Target: Cyclin-dependent kinase 5 (CDK5, Homo sapiens, UniProt Q00535)

With `c1cncc(-c2cccc(Nc3nccc(NC4CCCCC4)n3)c2)c1` the remaining binding was 81% (binding, competition with immobilised ligand; 10 µM).
`CCCCN(CCCC)C(=O)CN1C[C@@H](c2cc(OC)c3c(c2)OCO3)[C@H](C(=O)O)[C@H]1CC(C)(C)CCC` gave a remaining binding of 97.7% (cell-free assay, competition with immobilised ligand; 1 µM).
For `F[C@@H]1CCN(c2nccc(-c3cnn4ncccc34)n2)C1`, the remaining binding was 100% (binding; 1 µM).
`C[C@@H]1CN(c2cc(-c3nn(C)c4ccc(OC5(C)CC5)cc34)ncn2)C[C@H](C)O1` gave a remaining binding of 100% (cell-free assay, competition with immobilised ligand; 1 µM).
For `O=C(Nc1c[nH]nc1C(=O)NC1CCNCC1)c1cc(F)cc(F)c1`, the remaining binding was 100% (binding, competition with immobilised ligand; 1 µM).
For `O=C(c1ccc(Nc2ncc(Cl)c(-c3cc4ccccc4s3)n2)cc1)N1CCC(N2CCCC2)CC1`, the remaining binding was 42% (binding, competition with immobilised ligand; 1 µM).
`CNC(=O)[C@@H]1CC[C@@H](n2c(-c3ccc4cnccc4c3)nc3ccc(C(=O)NCc4cccc(C(N)=O)c4)cc32)C1` has a remaining binding of 89% (binding, competition with immobilised ligand; 1 µM).
With `Nc1ncc2c(n1)-c1c([nH]c3ccc(C#CC4CC4)cc13)CCCC2` the remaining binding was 96% (binding, competition with immobilised ligand; 1 µM).
With `O=C(c1ccc(Nc2nccc(-c3cc4ccccc4s3)n2)cc1)N1CCC(N2CCCC2)CC1` the remaining binding was 92% (binding, competition with immobilised ligand; 1 µM).
For `Cc1cnn2ncc(-c3ccnc(N(C)C)n3)c2c1`, the remaining binding was 100% (binding; 1 µM).
`COc1cnc(Nc2cccc(S(N)(=O)=O)c2)nc1N1CCN(c2ccccc2)CC1` gave a remaining binding of 100% (binding, competition with immobilised ligand; 1 µM).
The remaining binding of `O=C(NCCCN1CCOCC1)c1ccc(Nc2ncc(Cl)c(-c3ccc(Cl)s3)n2)cc1` is reported as 42% (binding, competition with immobilised ligand; 1 µM).
`COc1ccnn2ncc(-c3ccnc(N(C)C)n3)c12` has a remaining binding of 100% (binding; 1 µM).
With `CNCc1ccccc1-c1csc([C@@H](C)Nc2nc(C)nc3cc(OC)c(OC)cc23)c1` the remaining binding was 78% (cell-free assay, competition with immobilised ligand; 1 µM).
With `CN(C)c1nccc(-c2cnc3ncccn23)n1` the remaining binding was 91% (binding; 1 µM).
`O=c1nc(-c2ccccn2)sc2ccccc12` has a remaining binding of 85% (binding, competition with immobilised ligand; 1 µM).
The remaining binding of `c1cnn2ncc(-c3ccnc(N4CCC45COC5)n3)c2c1` is reported as 99% (binding; 1 µM).
`CCS(=O)(=O)c1cc2cc(C[C@](O)(CC(C)(C)c3ccc(F)cc3C(N)=O)C(F)(F)F)[nH]c2cn1` gave a remaining binding of 100% (cell-free assay, competition with immobilised ligand; 1 µM).
The remaining binding of `CN(c1nccc(-c2cnn3ncccc23)n1)C1CC1` is reported as 100% (binding; 1 µM).
With `Cn1cc(Cl)c2c(Oc3c(F)cc(Nc4cc(Cl)nc(N)n4)cc3F)ccnc21` the remaining binding was 100% (cell-free assay, competition with immobilised ligand; 0.1 µM).
`C[C@H]1CCN(c2nccc(-c3cnn4ncccc34)n2)C1` gave a remaining binding of 97% (binding; 1 µM).
`FC(F)(F)Oc1cccc(-c2cnc3ccc(-c4ccncc4)nn23)c1` has a remaining binding of 93% (cell-free assay, competition with immobilised ligand; 5 µM).
